What was measured:
[1] = biological target: T1, Amine oxidase [flavin-containing] B (Bos taurus, UniProt P56560); assay: Inhibition of bovine brain mitochondria MAOB
T1 sequence (P56560 whole entry): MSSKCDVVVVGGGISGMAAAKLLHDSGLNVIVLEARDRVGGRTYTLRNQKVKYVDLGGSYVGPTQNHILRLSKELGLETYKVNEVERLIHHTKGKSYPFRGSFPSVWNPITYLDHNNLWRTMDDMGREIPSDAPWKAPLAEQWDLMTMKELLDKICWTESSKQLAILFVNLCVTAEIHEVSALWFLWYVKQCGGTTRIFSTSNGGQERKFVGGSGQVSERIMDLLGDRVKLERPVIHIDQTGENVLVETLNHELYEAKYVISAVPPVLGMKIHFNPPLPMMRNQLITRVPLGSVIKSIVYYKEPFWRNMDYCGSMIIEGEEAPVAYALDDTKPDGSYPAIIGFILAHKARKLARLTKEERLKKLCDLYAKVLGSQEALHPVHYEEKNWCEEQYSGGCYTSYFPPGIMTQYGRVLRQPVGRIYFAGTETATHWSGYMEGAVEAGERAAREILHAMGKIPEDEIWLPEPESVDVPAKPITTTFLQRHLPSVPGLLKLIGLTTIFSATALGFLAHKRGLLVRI
How it was run: (§1)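 Beef brain mitochondria isolated per Basford, 6 mg/mL, in 0.25 M potassium phosphate pH 7.4. Preincubation 30 min at 38 °C with 0.5 µM L-deprenyl (MAO-A) or 0.05 µM clorgyline (MAO-B). Inhibitor in DMSO, […]. Kynuramine at four final levels, 5 µM–0.1 mM, 30 min at 38 °C. Perchloric acid stop, fluorimetric read. Ki from Dixon plots; ≥3 experiments in duplicate.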

[2] = biological target: T2, Amine oxidase [flavin-containing] A (Bos taurus, UniProt P21398); assay: Inhibition of bovine brain mitochondria MAOA; how it was run: as §1
T2 sequence (P21398 whole entry): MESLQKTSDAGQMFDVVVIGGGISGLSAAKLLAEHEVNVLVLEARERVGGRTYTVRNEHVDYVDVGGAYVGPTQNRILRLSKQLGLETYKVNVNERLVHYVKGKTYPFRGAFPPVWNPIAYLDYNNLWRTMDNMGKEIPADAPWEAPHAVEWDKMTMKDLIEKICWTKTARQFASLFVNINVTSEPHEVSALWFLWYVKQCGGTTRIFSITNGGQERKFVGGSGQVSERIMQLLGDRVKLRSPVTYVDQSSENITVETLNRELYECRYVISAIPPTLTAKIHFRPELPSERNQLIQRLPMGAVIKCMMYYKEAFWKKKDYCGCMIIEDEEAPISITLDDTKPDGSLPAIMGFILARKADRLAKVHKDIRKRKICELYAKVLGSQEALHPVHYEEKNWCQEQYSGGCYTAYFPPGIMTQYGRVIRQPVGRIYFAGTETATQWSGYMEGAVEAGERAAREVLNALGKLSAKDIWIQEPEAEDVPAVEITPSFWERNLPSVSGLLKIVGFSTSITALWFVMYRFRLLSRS

[3] = species on record: Bos taurus; assay: Selectivity index, ratio of Ki for MAOB to Ki for MAOA in bovine brain mitochondria
How it was run: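 SI computed as Ki(MAO-B)/Ki(MAO-A). Both Ki values are from the fluorimetric kynuramine assay on bovine brain mitochondria, with isoforms isolated by L-deprenyl or clorgyline preincubation. Ki from Dixon plots; means of at least three experiments.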

[4] = species on record: Bos taurus; assay: Selectivity index, ratio of Ki for MAOA to Ki for MAOB in bovine brain mitochondria

SMILES	Ki [1] [nM]	Ki [2] [nM]	Ratio Ki [3]	Ratio Ki [4]
Cc1ccc(C2CC(c3ccc(F)cc3)=NN2C(N)=S)cc1 (stereo unspecified)	50	7	7.1	0.14
NC(=S)N1N=C(c2ccc(F)cc2)C[C@H]1c1ccc(Cl)cc1	2400	5	480	0.002
NC(=S)N1N=C(c2ccc(F)cc2)CC1c1ccc(Cl)cc1 (stereo unspecified)	1000	6	166	0.006
NC(=S)N1N=C(c2cccs2)CC1c1ccc(Cl)cc1 (stereo unspecified)	6	41	0.14	6.8
NC(=S)N1N=C(c2ccc(F)cc2)CC1c1ccco1 (stereo unspecified)	370	8	46.2	0.021
Cc1ccc(C2=NN(C(N)=S)C(c3ccc(Cl)cc3)C2)cc1 (stereo unspecified)	1.5	31	0.05	20.7
Cc1ccc(C2=NN(C(N)=S)C(c3ccco3)C2)cc1 (stereo unspecified)	170	4	42.5	0.02
Cc1ccc(C2=NN(C(N)=S)[C@H](c3ccc(Cl)cc3)C2)cc1	1	50	0.02	50

Next, values leading:

Ki [1] [nM]	Ki [2] [nM]	Ratio Ki [3]	Ratio Ki [4]	SMILES
1400	12	116	0.008	NC(=S)N1N=C(c2ccc(F)cc2)C[C@@H]1c1ccc(Cl)cc1
20	50	0.4	2.5	NC(=S)N1N=C(c2cccs2)CC1c1ccco1 (stereo unspecified)
50	27	1.85	0.54	NC(=S)N1N=C(c2cccs2)CC1c1cccs1 (stereo unspecified)
10	50	0.2	5	Cc1ccc(C2CC(c3cccs3)=NN2C(N)=S)cc1 (stereo unspecified)
10	6	1.6	0.6	Cc1ccc(C2=NN(C(N)=S)C(c3ccc(C)cc3)C2)cc1 (stereo unspecified)
2.7	13	0.2	4.8	Cc1ccc(C2=NN(C(N)=S)[C@@H](c3ccc(Cl)cc3)C2)cc1

Reference: ChEMBL document CHEMBL1139465, “Synthesis, molecular modeling studies, and selective inhibitory activity against monoamine oxidase of 1-thiocarbamoyl-3,5-diaryl-4,5-dihydro-(1H)- pyrazole derivatives” (J Med Chem, 2005)
